Screening data deposited in PubChem by Broad Institute.
FN deposit inh – inhibitors of fibronectin matrix deposition, primary screen, AH1F cells, Alexa488-fibronectin fluorescence, plate reader; AH1F fibroblasts, overnight; inhibition, % at 12.6 µM; 350,000 compounds, 0.086% hits;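 active means mean inhibition across replicates of 30% or more, regardless of how many single replicates reach that level; inconclusive means mean under 30% yet at least half of replicates reach 30%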;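 further: positive control wells lacked labelled fibronectin entirely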
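material = AH1F fibroblast monolayer depositing Alexa488-labelled fibronectin into matrix | amount = 10000 AH1F cells/well | buffer or medium = DMEM plus 2% serum, read in PBS | incubation = 1 h cell adhesion before compound, then overnight fibronectin incubation | detection = fluorescence at 485 nm excitation, 525 nm emission | evaluation = percent inhibition as loss of matrix-bound fibronectin fluorescence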
CaV13 FRET inh – Primary screen for inhibitors of IQ motif and Ca2+-dependent inactivation inhibitor domain binding in CACNA1D, Förster resonance energy transfer in living cells, … | HEK cells, CFP/YFP FRET ICDI-IQ, plate reader, 10 min; percent FRET-ratio fall versus neutral wells | AID 743397 | 340,000 compounds, 0.098% hits | inhibition, % at 12.3 µM;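 active means mean replicate inhibition of at least 30% and at least 1% of replicates passing that level; inconclusive means only one of the two criteria is met; inactive means neither criterion is met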;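 further: 0% = median of the neutral control wells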
Xi reactivation – activators of inactive X chromosome reactivation, primary screen, imaging, XiGFP fibroblasts, GFP high-content imaging, set 2; activation, % at 7.58 µM; AID 743238, 2013; XiGFP mouse fibroblasts, % GFP-positive cells imaging, 3 d; cells co-treated with 5-aza-dC sensitizer; scaled so ellipticine positive control = 100%; 360,000 compounds, 0.055% hits;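 active means mean normalized replicate activation at least 10% and every replicate at or above 10%; inconclusive means only one of the two criteria met; inactive means mean below 10% and not all replicates reach 10%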;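 further: 0% = median of on-plate neutral control wells and 100% = ellipticine 6 µM median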
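Assay system: SV40-immortalized XiGFP fibroblast cells, line 68-5-11; buffer or medium: DMEM plus 5-aza-dC sensitizer; compound: one concentration, pinned; timing: compounds 3 days, fix/stain 15 min at room temperature; benchmarks: positive control ellipticine, 6 µM final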
DENV2 CPE rescue – inhibitors of DENV2 cytopathic effect, primary screen, cell-based, plate reader, single concentration. DENV2-infected cells, cytopathic effect rescue. CPE inhibition, % at 9.99 µM. 350,000 compounds, 1.7% hits. AID 651640, 2012; in the data active means CPE inhibition above about 20%, passing the limit was not always enough; inconclusive means no clear call, values can overlap the other calls; tested in BHK-21 cells;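 further: 0% = median of neutral control wells and 100% = median of positive control wells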
Casp6 inh – human caspase-6 inhibitors, primary screen, biochemical, VEID-R110 fluorescence, single point, set 2; purified caspase-6, Z-VEID-R110 cleavage fluorescence; inhibition, % at 12.5 µM; 350,000 compounds, 0.53% hits; AID 686996, 2013;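 active means mean inhibition across replicates at least about 35%, with every replicate also reaching that limit, limit read from the data; inconclusive means only one of the two criteria met; inactive means neither criterion met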;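 further: 0% = median of neutral control wells and 100% = no fluorescence left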
Target sequence (P55212 24-179 limits assumed): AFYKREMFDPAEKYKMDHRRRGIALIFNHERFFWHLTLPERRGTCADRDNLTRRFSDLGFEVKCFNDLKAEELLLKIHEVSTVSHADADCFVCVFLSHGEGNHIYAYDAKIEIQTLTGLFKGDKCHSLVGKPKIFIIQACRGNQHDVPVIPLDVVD
Target sequence (P55212 194-293 limits assumed): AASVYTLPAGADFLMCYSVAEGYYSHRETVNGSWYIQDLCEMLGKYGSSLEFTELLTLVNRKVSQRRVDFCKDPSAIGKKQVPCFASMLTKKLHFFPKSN
The depositor's hits bear a star; ! = not active in a repeat. Hits are enriched below; roughly 2% of the tested compounds scored in any of these assays.

COc1ccc(S(=O)(=O)Nc2ccc3c(c2)C(=O)N([C@@H](C)CO)C[C@@H](C)[C@H](CN(C)C(=O)CCCN(C)C)OCCCC[C@@H](C)O3)cc1 was read as Xi reactivation -0.5, DENV2 CPE rescue 31.5* and Casp6 inh -0.2.
For CCOc1ccc(Nc2nc(Cc3nnc(SCC(=O)NCC4CCCO4)n3C)cs2)cc1 (stereo not drawn) the results were CaV13 FRET inh -9.6, DENV2 CPE rescue 4.5 and Casp6 inh 36.8*.
CCc1ccc(-c2nc(CN3CCC(C(=O)NCCc4ccc(OC)c(OC)c4)CC3)c(C)o2)cc1 was read as FN deposit inh 8.0 and CaV13 FRET inh -4.3.
C[C@H]1CN([C@@H](C)CO)C(=O)CCCn2cc(nn2)CO[C@H]1CN(C)Cc1ccc2c(c1)OCO2 was read as FN deposit inh -8.2 and Xi reactivation 0.3.
For C[C@@H]1CN([C@@H](C)CO)C(=O)c2cccc(NC(=O)c3ccncc3)c2O[C@@H]1CN(C)S(=O)(=O)c1ccc(F)cc1 the results were Xi reactivation 0.1, DENV2 CPE rescue 19.1 and Casp6 inh -1.2.
For C[C@@H]1CCCCO[C@@H](CN(C)C(=O)CCCN(C)C)[C@@H](C)CN([C@@H](C)CO)C(=O)c2cc(NS(=O)(=O)c3ccc(Cl)cc3)ccc2O1 the results were FN deposit inh -2.4, Xi reactivation -0.2, DENV2 CPE rescue 3.1 and Casp6 inh -0.2.
`Cc1noc(C)c1S(=O)(=O)Nc1cccc2c1O[C@H](CN(C)Cc1ccncc1)[C@H](C)CN([C@@H](C)CO)C2=O` gave Xi reactivation 0.2, DENV2 CPE rescue inconclusive and Casp6 inh 0.7.
Screening C[C@H]1CN([C@@H](C)CO)C(=O)Cc2cc(NC(=O)Nc3cccc4ccccc34)ccc2O[C@H]1CN(C)S(C)(=O)=O returned Xi reactivation 0.2, DENV2 CPE rescue -2.9 and Casp6 inh 2.7.
`C[C@@H]1CN([C@H](C)CO)C(=O)c2cc(-c3cncnc3)cnc2O[C@H]1CN(C)C(=O)Cc1ccccn1` gave FN deposit inh 3.2, Xi reactivation -0.6, DENV2 CPE rescue -2.5 and Casp6 inh -0.5.
O=C(C[C@@H]1C=C[C@@H](NC(=O)c2cccc(F)c2)[C@H](CO)O1)NCc1ccc(Oc2ccccc2)cc1 was read as Xi reactivation -0.4, DENV2 CPE rescue -7.4 and Casp6 inh 2.7.
`COc1ccc(S(=O)(=O)N(C)C[C@H]2OCc3cnnn3CCCC(=O)N([C@@H](C)CO)C[C@H]2C)cc1` gave FN deposit inh 2.1, CaV13 FRET inh -5.1, Xi reactivation 0.3, DENV2 CPE rescue 63.9*! and Casp6 inh -3.0.
COc1cccc(CN2CCc3[nH]c(=S)[nH]c(=O)c3C2)c1 was read as FN deposit inh -0.4, CaV13 FRET inh -3.0, Xi reactivation 0.3, DENV2 CPE rescue 0.4 and Casp6 inh 41.0*.
`CC(C)(C)OC(=O)C(Cc1ccc(OC(C)(C)C)cc1)NC(=O)CNC(=O)OCc1ccccc1` (stereo not drawn) gave FN deposit inh 2.2, CaV13 FRET inh -2.6, Xi reactivation 0.0, DENV2 CPE rescue 76.7* and Casp6 inh -5.0.
For O=C(NCC(c1ccco1)N1CCc2ccccc21)c1cccc([N+](=O)[O-])c1 (stereo not drawn) the results were FN deposit inh 7.0, CaV13 FRET inh -6.2, Xi reactivation -0.1, DENV2 CPE rescue 10.0 and Casp6 inh 63.3*.
`O=C(Cn1cnc2c(OCc3ccccc3)ncnc21)NCC1CCCO1` (stereo not drawn) gave CaV13 FRET inh -6.2, Xi reactivation 0.0, DENV2 CPE rescue 3.1 and Casp6 inh -2.6.
N#CC1C(=O)c2ccccc2C1c1ccccc1 (stereo not drawn) was read as FN deposit inh 37.9*, CaV13 FRET inh -2.2, Xi reactivation 0.6, DENV2 CPE rescue -1.6 and Casp6 inh -1.1.
Screening O=C1/C(=C/C=C/c2ccco2)SC(=S)N1c1ccc(O)cc1 returned FN deposit inh -0.1, CaV13 FRET inh -6.0, Xi reactivation 0.7, DENV2 CPE rescue 1.1 and Casp6 inh 76.3*.
COc1ccc(S(=O)(=O)Nc2ccc3c(c2)C(=O)N([C@H](C)CO)C[C@H](C)[C@H](CN(C)S(=O)(=O)c2ccc(Cl)cc2)OCCCC[C@@H](C)O3)cc1 was read as FN deposit inh -0.4, Xi reactivation 0.0, DENV2 CPE rescue -15.8 and Casp6 inh 0.7.
N#C[C@H]1[C@@H](c2ccccc2C2=CCCC2)[C@H](CO)N1C(=O)C1CCCC1 was read as FN deposit inh 2.5, Xi reactivation 0.2, DENV2 CPE rescue 41.1* and Casp6 inh 1.4.
Screening COCC#Cc1ccc2c(c1)O[C@@H](CN(C)CC1CCOCC1)[C@@H](C)CN([C@@H](C)CO)S2(=O)=O returned Xi reactivation -0.3, DENV2 CPE rescue 4.2 and Casp6 inh 0.1.
CN(Cc1ccccc1)C(=O)c1ccc(NC(=O)Cc2ccc(NC(=O)C3CCN(C(=O)C4CCC4)CC3)cc2)cc1 was read as FN deposit inh 4.4, CaV13 FRET inh -9.8, Xi reactivation -0.1, DENV2 CPE rescue 53.4* and Casp6 inh -0.1.
CCOC(=O)C1(Cc2ccccc2C)CCCN(C(=O)CCc2cccnc2)C1 (stereo not drawn) was read as FN deposit inh 6.6, CaV13 FRET inh 4.9, Xi reactivation -0.2, DENV2 CPE rescue -4.4 and Casp6 inh 59.6*.
Screening C[C@H](CO)N1C[C@H](C)[C@@H](CN(C)C(=O)Nc2ccc3c(c2)OCO3)Oc2ccc(NC(=O)C3CC3)cc2CC1=O returned Xi reactivation 0.2, DENV2 CPE rescue 54.3* and Casp6 inh 2.7.
`COc1ccc(S(=O)(=O)Nc2cccc3c2O[C@H](CN(C)Cc2ccc(Cl)c(Cl)c2)[C@@H](C)CN([C@H](C)CO)C3=O)cc1` gave FN deposit inh -4.9, CaV13 FRET inh -6.2, Xi reactivation 0.2, DENV2 CPE rescue 25.2* and Casp6 inh 0.3.
CC(C)(C)OC(=O)CC[C@@]12N=C(c3ccc(OCCCO)cc3)O[C@@H]1c1ccccc1CN(C(=O)c1ccccc1)C2=O was read as DENV2 CPE rescue -0.9 and Casp6 inh -1.7.
`COc1ccc(/C=C(/NC(=O)c2ccc(OC)c(OC)c2)C(=O)NCCc2c[nH]c3ccccc23)cc1` gave FN deposit inh -1.7, CaV13 FRET inh -4.6, Xi reactivation 0.0, DENV2 CPE rescue 20.2* and Casp6 inh -5.1.
Screening CCCNC(=O)Nc1ccc2c(c1)OC[C@@H](C)N(C(=O)C1CCCCC1)C[C@H](C)[C@@H](OC)CN(C)C2=O returned FN deposit inh -0.5, Xi reactivation 0.7, DENV2 CPE rescue 2.9 and Casp6 inh 1.6.
Screening O=C1NN(c2ccccc2)C(=O)/C1=C\c1coc2ccc(O)cc2c1=O returned FN deposit inh 3.0, CaV13 FRET inh -2.7, Xi reactivation -0.1, DENV2 CPE rescue 4.3 and Casp6 inh 39.1*.
